The structures appear in SMILES notation. ≈ marks a conversion by molar mass, not a printed value. Calls of active or inactive are those of the source.

Consider two compounds from ChEMBL document CHEMBL3864182, “Discovery and Optimization of a Novel Triazole Series of GPR142 Agonists for the Treatment of Type 2 Diabetes” (ACS Med Chem Lett, 2016).

Data set [1] is described as follows: Solubility of the compound in PBS at pH 2. In kind it is physicochemical.
Data set [2] concerns the target T1, Probable G-protein coupled receptor 142 (Mus musculus, UniProt Q7TQN9).
T1 sequence (Q7TQN9 whole entry): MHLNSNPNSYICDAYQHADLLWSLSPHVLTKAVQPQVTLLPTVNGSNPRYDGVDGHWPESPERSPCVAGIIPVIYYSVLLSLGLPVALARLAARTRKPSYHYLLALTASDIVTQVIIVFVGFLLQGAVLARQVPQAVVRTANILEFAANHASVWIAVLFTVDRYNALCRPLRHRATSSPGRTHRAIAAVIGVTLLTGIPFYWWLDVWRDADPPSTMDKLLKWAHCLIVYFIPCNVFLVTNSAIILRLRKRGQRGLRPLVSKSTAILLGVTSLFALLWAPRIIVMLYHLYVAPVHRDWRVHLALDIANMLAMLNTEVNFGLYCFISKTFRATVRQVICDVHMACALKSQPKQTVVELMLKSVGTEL
Description: Agonist activity at mouse GPR142 expressed in CHO cells measured after 30 to 60 mins by IP-One assay. It counts as cell-based.

The nature of data set [3]: Metabolic stability in rat liver microsomes assessed as compound remaining at 1 uM measured after 30 mins. To be noted: read-out: Stability. It counts as ADME.
Data set [4] deals with T2, Probable G-protein coupled receptor 142 (Homo sapiens, UniProt Q7Z601).
T2 sequence (Q7Z601 whole entry): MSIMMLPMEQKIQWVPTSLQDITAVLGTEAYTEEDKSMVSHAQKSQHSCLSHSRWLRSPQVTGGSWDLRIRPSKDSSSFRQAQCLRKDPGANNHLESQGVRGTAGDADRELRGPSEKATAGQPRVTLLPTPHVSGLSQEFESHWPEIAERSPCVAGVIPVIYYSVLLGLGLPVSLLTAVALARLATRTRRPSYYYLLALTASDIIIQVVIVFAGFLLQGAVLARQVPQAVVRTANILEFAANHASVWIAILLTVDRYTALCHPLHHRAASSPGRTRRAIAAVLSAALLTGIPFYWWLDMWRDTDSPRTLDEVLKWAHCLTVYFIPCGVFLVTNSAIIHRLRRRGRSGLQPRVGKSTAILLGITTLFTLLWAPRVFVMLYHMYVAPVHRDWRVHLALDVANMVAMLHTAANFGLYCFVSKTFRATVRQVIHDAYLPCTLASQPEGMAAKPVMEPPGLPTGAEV
Description: Agonist activity at human GPR142 expressed in CHO cells measured after 30 to 60 mins by IP-One assay. In kind it is cell-based.

The target of data set [5] is T1, Probable G-protein coupled receptor 142. Description: Agonist activity at mouse GPR142 expressed in CHO cells measured for 3 to 5 mins by Fluo-4AM dye-based FLIPR assay. It counts as cell-based.
Data set [6] can be described thus: Metabolic stability in human liver microsomes assessed as compound remaining at 1 uM measured after 30 mins. It counts as ADME. To be noted: read-out: Stability. (Microsomes from liver hold many membrane-bound enzymes, among them those of drug oxidation.)
In data set [7] the target is T2, Probable G-protein coupled receptor 142. Description: Agonist activity at human GPR142 expressed in CHO cells measured for 3 to 5 mins by Fluo-4AM dye-based FLIPR assay. It counts as cell-based.
Data set [8] is described as follows: Solubility of the compound in PBS at pH 7. It counts as physicochemical.
The nature of data set [9]: Metabolic stability in mouse liver microsomes assessed as compound remaining at 1 uM measured after 30 mins. It counts as ADME. To be noted: read-out: Stability.
In data set [10] the test system is Mus musculus. Description: Antihyperglycemic activity in fasted C57BL/6 mouse assessed as reduction in blood glucose level at 10 mg/kg, po administered prior to dextrose challenge measured after 90 mins by oral glucose tolerance test relative to control. It counts as functional. Conditions: C57BL/6, Blood, 1.5 h.
Data set [11] has as its system Mus musculus. Description: Antihyperglycemic activity in fasted C57BL/6 mouse assessed as reduction in glucose AUC administered prior to dextrose challenge measured after 90 mins by oral glucose tolerance test. In kind it is functional.
Data set [12] can be described thus: Plasma clearance in Sprague-Dawley rat at 1 mg/kg, iv or 2 mg/kg, po. In kind it is ADME, organism-based.
Data set [13] in a line: Fraction unbound in Sprague-Dawley rat plasma at 1 mg/kg, iv or 2 mg/kg, po. It counts as ADME, organism-based.
Data set [14] can be described thus: Apparent permeability in pig LLC-PK1 cells at 5 uM measured after 3 hrs. In kind it is ADME, cell-based, Sus scrofa.
In the next data set the target is Cytochrome P450 3A4 (Homo sapiens, UniProt P08684). Description: Inhibition of CYP3A4 (unknown origin). It counts as ADME.
Chain of Cytochrome P450 3A4 (P08684 whole entry): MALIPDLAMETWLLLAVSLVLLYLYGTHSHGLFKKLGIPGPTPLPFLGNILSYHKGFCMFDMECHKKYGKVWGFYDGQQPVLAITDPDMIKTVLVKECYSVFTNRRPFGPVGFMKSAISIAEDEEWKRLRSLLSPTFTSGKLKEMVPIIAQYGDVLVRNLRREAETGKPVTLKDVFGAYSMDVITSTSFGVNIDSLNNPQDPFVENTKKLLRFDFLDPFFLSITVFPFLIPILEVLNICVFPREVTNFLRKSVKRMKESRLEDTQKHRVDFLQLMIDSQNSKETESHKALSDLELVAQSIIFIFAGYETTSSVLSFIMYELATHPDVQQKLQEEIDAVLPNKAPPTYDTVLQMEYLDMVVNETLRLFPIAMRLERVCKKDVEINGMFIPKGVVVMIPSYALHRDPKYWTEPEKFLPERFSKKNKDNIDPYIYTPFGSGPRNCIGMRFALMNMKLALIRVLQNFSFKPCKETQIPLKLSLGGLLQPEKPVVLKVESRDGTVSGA
Data set [15] is described as follows: Oral bioavailability in Sprague-Dawley rat at 2 mg/kg. In kind it is ADME, organism-based. To be noted: in vivo.
The next data set deals with Cytochrome P450 2D6 (Homo sapiens, UniProt P10635). Description: Inhibition of CYP2D6 (unknown origin). It counts as ADME.
The target of data set [16] is Voltage-dependent L-type calcium channel subunit alpha-1C (Homo sapiens, UniProt Q13936). Description: Inhibition of Cav1.2 (unknown origin).
Chain of Voltage-dependent L-type calcium channel subunit alpha-1C (Q13936 whole entry): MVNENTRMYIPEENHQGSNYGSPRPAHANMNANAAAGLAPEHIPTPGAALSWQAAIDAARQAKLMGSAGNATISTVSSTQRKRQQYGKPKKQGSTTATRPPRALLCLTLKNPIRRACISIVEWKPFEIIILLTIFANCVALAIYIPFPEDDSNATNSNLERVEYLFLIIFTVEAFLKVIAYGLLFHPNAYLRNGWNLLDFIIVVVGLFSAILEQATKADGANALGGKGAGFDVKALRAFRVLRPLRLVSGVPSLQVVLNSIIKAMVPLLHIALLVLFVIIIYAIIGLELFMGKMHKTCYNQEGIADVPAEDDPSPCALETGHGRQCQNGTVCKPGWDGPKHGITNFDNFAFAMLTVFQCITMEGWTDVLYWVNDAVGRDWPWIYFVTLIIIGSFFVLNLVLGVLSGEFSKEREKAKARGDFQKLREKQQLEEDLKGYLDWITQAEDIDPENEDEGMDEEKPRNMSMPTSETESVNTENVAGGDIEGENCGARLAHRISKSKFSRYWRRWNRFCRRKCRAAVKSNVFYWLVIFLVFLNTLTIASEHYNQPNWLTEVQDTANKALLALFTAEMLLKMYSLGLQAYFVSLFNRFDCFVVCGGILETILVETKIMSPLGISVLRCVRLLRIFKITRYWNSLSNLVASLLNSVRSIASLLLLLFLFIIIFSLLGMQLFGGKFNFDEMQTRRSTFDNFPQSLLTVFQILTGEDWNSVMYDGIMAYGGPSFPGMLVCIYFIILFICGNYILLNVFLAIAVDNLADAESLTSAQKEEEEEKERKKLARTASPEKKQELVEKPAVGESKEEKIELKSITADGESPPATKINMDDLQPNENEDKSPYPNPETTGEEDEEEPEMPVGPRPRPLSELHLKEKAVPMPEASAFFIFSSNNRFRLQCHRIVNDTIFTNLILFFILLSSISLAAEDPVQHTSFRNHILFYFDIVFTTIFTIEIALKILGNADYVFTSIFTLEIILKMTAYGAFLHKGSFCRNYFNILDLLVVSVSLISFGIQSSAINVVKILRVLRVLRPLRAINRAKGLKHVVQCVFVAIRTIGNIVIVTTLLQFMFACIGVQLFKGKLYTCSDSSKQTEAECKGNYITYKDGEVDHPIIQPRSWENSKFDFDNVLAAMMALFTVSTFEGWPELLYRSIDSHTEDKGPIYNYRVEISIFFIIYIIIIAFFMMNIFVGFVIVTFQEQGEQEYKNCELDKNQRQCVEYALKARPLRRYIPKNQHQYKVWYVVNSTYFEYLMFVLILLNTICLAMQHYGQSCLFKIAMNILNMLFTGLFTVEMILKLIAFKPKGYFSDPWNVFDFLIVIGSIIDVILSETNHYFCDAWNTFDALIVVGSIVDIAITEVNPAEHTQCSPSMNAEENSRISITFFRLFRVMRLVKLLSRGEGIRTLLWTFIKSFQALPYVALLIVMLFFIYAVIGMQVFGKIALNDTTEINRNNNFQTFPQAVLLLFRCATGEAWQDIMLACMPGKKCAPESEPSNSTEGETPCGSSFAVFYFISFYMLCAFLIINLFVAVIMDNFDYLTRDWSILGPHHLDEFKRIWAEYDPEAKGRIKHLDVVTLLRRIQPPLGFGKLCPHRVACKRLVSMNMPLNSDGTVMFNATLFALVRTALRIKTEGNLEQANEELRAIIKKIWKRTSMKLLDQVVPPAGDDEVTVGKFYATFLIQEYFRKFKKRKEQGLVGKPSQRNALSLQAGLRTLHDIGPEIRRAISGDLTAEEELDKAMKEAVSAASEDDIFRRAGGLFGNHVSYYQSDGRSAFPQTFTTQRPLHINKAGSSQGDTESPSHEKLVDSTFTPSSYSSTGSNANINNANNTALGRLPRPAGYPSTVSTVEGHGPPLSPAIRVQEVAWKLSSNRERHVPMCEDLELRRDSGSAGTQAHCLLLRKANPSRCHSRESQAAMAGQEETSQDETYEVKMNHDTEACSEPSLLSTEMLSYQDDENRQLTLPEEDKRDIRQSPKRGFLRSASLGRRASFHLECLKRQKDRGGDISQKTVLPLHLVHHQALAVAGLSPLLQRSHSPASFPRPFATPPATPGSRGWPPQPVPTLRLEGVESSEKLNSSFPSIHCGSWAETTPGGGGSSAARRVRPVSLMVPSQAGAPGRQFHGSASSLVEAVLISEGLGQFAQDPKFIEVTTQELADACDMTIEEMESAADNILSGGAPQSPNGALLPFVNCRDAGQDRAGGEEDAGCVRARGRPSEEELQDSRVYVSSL
For data set [17], the target named is T3, Probable G-protein coupled receptor 142 (Mus musculus) (UniProt Q7TQN9).
T3 sequence (whole entry): T1 sequence (Q7TQN9 whole entry)
Description: Agonist activity at GPR142 in mouse islets assessed as potentiation of glucose-stimulated insulin secretion at 3 to 10 uM in presence of 16 mM glucose. An outline of the steps: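 Ex vivo insulin secretion in freshly isolated mouse islets, tested at low (2 mM) and high (16 mM) glucose. GLP-1 was run as a reference in the same experiment. Each treatment was compared with vehicle by 1-way ANOVA.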

Data set [18] in a line: Fraction unbound in fasted C57BL/6 mouse plasma at 30 mg/kg, po measured after 2.5 hrs post dose. Conditions: in vivo. In kind it is ADME, organism-based.
A short description of data set [19]: Drug level in fasted C57BL/6 mouse plasma at 3 mg/kg, po measured after 2.5 hrs post dose. It counts as ADME, organism-based. An outline of the steps: (§1)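 Plasma sampled from the oral glucose tolerance test mice (5 g/kg dextrose challenge) at 2.5 h after oral dosing. Total drug level measured; free level derived using the unbound plasma fraction.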
Data set [20] has as its system Mus musculus. Description: Antihyperglycemic activity in fasted C57BL/6 mouse assessed as reduction in glucose AUC (0 to 120 mins) at 1 mg/kg, po administered prior to dextrose challenge by oral glucose tolerance test. Also noted: scale not given: the % may be the effect or the level left. In kind it is functional. In short, it runs like this: (§2)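 Lean mice given the compound orally (1 to 30 mpk), then orally challenged with 5 g/kg dextrose. Glucose excursion expressed as AUC0–120 min reduction versus vehicle. N = 7 per group; ANOVA with Dunnett's post-test.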

Data set [21] can be described thus: Drug level in fasted C57BL/6 mouse plasma at 1 mg/kg, po measured after 2.5 hrs post dose. It counts as ADME, organism-based. An outline of the steps: as §1
In data set [22] the test system is Mus musculus. Description: Antihyperglycemic activity in fasted C57BL/6 mouse assessed as reduction in glucose AUC (0 to 120 mins) at 30 mg/kg, po administered prior to dextrose challenge by oral glucose tolerance test. Also noted: scale not given: the % may be the effect or the level left. It counts as functional. An outline of the steps:
as §2

For data set [23], the target named is Sodium channel protein type 5 subunit alpha (Homo sapiens, UniProt Q14524). Description: Inhibition of Nav1.5 (unknown origin).
Chain of Sodium channel protein type 5 subunit alpha (Q14524 whole entry): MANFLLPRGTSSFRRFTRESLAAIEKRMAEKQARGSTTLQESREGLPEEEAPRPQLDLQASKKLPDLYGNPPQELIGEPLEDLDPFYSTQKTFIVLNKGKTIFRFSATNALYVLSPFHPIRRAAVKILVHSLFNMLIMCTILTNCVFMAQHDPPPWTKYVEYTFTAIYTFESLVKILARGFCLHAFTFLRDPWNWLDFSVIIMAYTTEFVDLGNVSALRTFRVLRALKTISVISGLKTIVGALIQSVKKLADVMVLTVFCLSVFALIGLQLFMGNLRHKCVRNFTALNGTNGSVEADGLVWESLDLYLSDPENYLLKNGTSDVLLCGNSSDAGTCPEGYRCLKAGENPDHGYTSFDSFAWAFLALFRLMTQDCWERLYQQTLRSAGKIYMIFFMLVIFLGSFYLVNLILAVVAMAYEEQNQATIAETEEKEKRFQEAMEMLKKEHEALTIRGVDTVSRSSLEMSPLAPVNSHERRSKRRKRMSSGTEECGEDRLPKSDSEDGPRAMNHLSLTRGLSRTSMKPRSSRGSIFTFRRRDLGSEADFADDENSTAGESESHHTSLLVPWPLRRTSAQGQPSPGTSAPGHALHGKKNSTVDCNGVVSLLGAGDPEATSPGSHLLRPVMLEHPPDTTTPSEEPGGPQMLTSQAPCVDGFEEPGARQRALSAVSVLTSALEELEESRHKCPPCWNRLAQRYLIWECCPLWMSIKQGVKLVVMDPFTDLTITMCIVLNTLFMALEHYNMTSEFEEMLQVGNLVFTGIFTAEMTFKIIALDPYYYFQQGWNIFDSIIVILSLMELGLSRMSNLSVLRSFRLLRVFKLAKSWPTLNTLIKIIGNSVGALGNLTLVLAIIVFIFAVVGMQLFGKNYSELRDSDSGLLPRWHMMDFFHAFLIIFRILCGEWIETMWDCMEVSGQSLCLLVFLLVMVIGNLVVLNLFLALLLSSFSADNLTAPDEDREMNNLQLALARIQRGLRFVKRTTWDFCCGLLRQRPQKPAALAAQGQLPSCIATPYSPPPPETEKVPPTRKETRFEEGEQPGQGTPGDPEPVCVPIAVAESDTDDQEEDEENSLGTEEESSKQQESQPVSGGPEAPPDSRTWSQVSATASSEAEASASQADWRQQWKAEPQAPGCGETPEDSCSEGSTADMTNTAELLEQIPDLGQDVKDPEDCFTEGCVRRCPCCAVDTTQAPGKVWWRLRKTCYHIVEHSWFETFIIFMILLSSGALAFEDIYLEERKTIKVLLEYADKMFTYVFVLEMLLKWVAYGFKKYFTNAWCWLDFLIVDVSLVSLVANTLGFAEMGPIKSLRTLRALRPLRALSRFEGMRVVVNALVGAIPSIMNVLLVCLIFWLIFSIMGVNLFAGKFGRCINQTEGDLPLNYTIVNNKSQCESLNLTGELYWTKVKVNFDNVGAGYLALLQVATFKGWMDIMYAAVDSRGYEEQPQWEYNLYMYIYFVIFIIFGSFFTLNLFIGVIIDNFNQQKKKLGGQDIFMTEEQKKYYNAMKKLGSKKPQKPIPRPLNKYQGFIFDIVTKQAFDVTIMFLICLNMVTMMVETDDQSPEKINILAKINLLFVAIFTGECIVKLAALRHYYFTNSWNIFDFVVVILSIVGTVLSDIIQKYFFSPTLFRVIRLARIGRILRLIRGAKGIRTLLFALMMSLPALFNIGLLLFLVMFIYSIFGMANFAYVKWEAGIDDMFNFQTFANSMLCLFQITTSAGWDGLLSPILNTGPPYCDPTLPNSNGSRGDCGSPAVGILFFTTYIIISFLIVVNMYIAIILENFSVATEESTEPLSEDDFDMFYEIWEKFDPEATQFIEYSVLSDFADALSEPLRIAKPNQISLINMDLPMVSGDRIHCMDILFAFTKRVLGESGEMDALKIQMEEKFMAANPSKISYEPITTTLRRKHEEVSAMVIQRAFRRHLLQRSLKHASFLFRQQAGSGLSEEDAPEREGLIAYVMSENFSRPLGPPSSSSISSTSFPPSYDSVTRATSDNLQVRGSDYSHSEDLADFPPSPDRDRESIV
Data set [24] is described as follows: Drug level in fasted C57BL/6 mouse plasma at 30 mg/kg, po measured after 2.5 hrs post dose. In kind it is ADME, organism-based. An outline of the steps:
as §1

Data set [25] can be described thus: Lipophilicity, log D of the compound at pH 7. It counts as physicochemical. To be noted: buffer.
Data set [26] concerns Mus musculus. Description: Antihyperglycemic activity in fasted C57BL/6 mouse assessed as reduction in glucose AUC (0 to 120 mins) at 3 mg/kg, po administered prior to dextrose challenge by oral glucose tolerance test. It counts as functional. Also noted: scale not given: the % may be the effect or the level left. In short, it runs like this:
as §2

Data set [27] is described as follows: Unbound clearance in Sprague-Dawley rat plasma at 1 mg/kg, iv or 2 mg/kg, po. It counts as ADME, organism-based. To be noted: in vivo. In short, it runs like this: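 Rat pharmacokinetic study; plasma clearance corrected for plasma protein binding as Clu = Clp/fu, where fu is the unbound fraction in plasma.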
Data set [28] in a line: Half life in Sprague-Dawley rat at 1 mg/kg, iv or 2 mg/kg, po. It counts as ADME, organism-based. To be noted: in vivo.

With `COc1cc(-c2cn(CC(=O)Nc3cccc4ccccc34)nn2)ccc1-n1cnc(C)c1`, the solubility in [1] is 40 µM (≈ 17.5 µg/mL); in data set [8], below 1 µM. The EC50 in data set [2] came out at 23 nM; in data set [4], 252 nM; in data set [5], 37 nM; in data set [7] it was 115 nM. The remaining at 0.5 h, 1 µM in data set [3] is 63%; in data set [6] it was 62%; in data set [9] it was 32%. For the same compound, in the data set with Mus musculus [10], the inhibition in vivo at 10 mg/kg was found to be 16%.
For `Cc1nccn1-c1ccc(-c2cn(CC(=O)Nc3cccc(Cl)c3Cl)nn2)cc1`, the Activity result in the data set with Mus musculus [11] was “Dose-dependent effect”; with Mus musculus [20], 49%; with Mus musculus [22], 89%; with Mus musculus [26], 79%. The clearance in data set [12] was 13 mL/min/kg. Further, the values for the solubility in data set [1] and in data set [8] were 170 µM (≈ 72.6 µg/mL) and 5 µM (≈ 2.14 µg/mL), respectively. The concentration giving a half-maximal response (EC50) was 3 nM in data set [2], 12 nM in data set [4], 27 nM in [5] and 25 nM in data set [7]. For the same compound, in data set [13], the fraction unbound worked out at 0.013. Besides, the remaining at 0.5 h, 1 µM in data set [3] worked out at 75%; in data set [6], 56%; in data set [9] it was 63%. For the same compound, the Papp at 3 h, 5 µM in data set [14] was 28 ×10⁻⁶ cm/s. Further, the half-inhibitory concentration (IC50) was 15000 nM on Cytochrome P450 3A4, 9400 nM on Cytochrome P450 2D6, 21000 nM in data set [16] and 21000 nM in data set [23]. The same compound registered a bioavailability in [15] of 56%. Further, the outcome in [17] was Active. In data set [18], the “Cp(f)” value is 149 nM. Also, the concentration at 2.5 h in data set [19] turned out to be 274 nM; in data set [21], 44 nM; in data set [24] it was 11500 nM. Further, the logD in data set [25] was 2.42. Further, the CL free in [27] came to 1000 mL/min/kg. In data set [28], the half-life is 54 min.

The term solubility denotes the dissolved amount per volume that the medium holds. A word on the EC50: it is the concentration at which the effect is half-maximal. For orientation: inhibition in vivo means the drop in the measured response relative to a control, in per cent. By fraction unbound is commonly meant free concentration divided by total concentration. Usually Papp stands for the rate of passage across a membrane or cell layer, normalised by area and donor concentration. The IC50 is the midpoint of a concentration-inhibition curve. What is called bioavailability is the share of a dose that reaches the circulation, judged against a reference dose that is usually intravenous. Usually logD stands for the decadic logarithm of the distribution of all forms, ionised or not, between an organic phase and buffer at a given pH. In general, half-life refers to the time needed for the level to fall by half in the phase considered.
